Laboratory results from ChEMBL document CHEMBL1938357, “Inhibition of Dengue virus and West Nile virus proteases by click chemistry-derived benz[d]isothiazol-3(2H)-one derivatives” (Bioorg Med Chem, 2012).
Activity calls are given as the source filed them. No cut-off for these calls is given here.

Columns and labels:
[1] = tested on: dengue virus type 2; test: Inhibition of Dengue virus 2 NS2B-NS3 protease expressed in Escherichia coli using Bz-Nle-Lys-Arg-Arg-AMC as substrate at 25 uM measured every 90 sec upto 30 mins by spectrofluorometry
Summary of the method: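 DENV2 NS2B(hydrophilic cofactor)-NS3pro, linked via Q-R and expressed in E. coli Top 10 F′, at 25 nM in 200 mM Tris-HCl pH 9.5, 6 mM NaCl, 30% glycerol. Compound at 25 μM (1% DMSO final) was pre-incubated at room temperature with enzyme. Bz-Nle-Lys-Arg-Arg-AMC added at 5.0 μM; read at 37 °C, ex 380/em 460 nm, every 90 s up to 30 min. % inhibition from RFU ± compound; triplicate averages.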

[2] = Inhibition of Dengue virus 2 NS2B-NS3 protease expressed in Escherichia coli using Bz-Nle-Lys-Arg-Arg-AMC as substrate measured every 90 sec upto 30 mins by spectrofluorometry; design: species or system dengue virus type 2
Summary of the method: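 Inhibitors at 10 nM, 50 nM, 0.1, 1, 2, 5, 10 and 25 μM were incubated 15 min with DENV2 NS2B-NS3pro (50 nM) in 200 mM Tris-HCl, 6 mM NaCl, 30% glycerol, pH 9.5. Bz-Nle-Lys-Arg-Arg-AMC (5.0 μM) was then added. Signal recorded at 37 °C (ex 380, em 460 nm) with buffer subtracted. IC50 derived by curve fitting.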

[3] = Inhibition of Dengue virus 2 NS2B-NS3 protease expressed in Escherichia coli using Bz-Nle-Lys-Arg-Arg-AMC as substrate by spectrofluorometry; design: species or system dengue virus type 2
[4] = tested on: dengue virus type 2; test: Inhibition of Dengue virus 2 NS2B-NS3 protease expressed in Escherichia coli using Bz-Nle-Lys-Arg-Arg-AMC as substrate at 25 uM measured every 90 sec upto 30 mins by spectrofluorometry in the presence of 0.1% CHAPS
Summary of the method: (§1)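 Detergent re-screen: 200 mM Tris-HCl pH 9.5, 6 mM NaCl, 30% glycerol, 0.1% CHAPS, with DENV2 NS2B-NS3pro at 25 nM or WNV NS2BH-NS3pro (5-residue spacer) at 28 nM. Compound at 25 μM, 1% DMSO final, pre-incubated at room temperature with enzyme. Substrate Bz-Nle-Lys-Arg-Arg-AMC at 5.0 μM; fluorescence at 380/460 nm at 37 °C over 30 min. Percent inhibition from RFU with vs without compound; triplicate averages.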

[5] = tested on: West Nile virus; test: Inhibition of West Nile virus NS2B-NS3 protease expressed in Escherichia coli using Bz-Nle-Lys-Arg-Arg-AMC as substrate at 25 uM measured every 90 sec upto 30 mins by spectrofluorometry; summary of the method: as §1

SMILES: O=C(Cn1sc2ccccc2c1=O)Nc1cccc(OCc2cn(CC(=O)Nc3ccccc3Oc3ccccc3)nn2)c1
- inhibition [1]: Active
- IC50 [2]: 3.48 µM
- Ki [3]: 4.77 µM
- inhibition [4]: Active
- inhibition [5]: Active

SMILES: O=C(Cn1sc2ccccc2c1=O)NCc1cn(CC(=O)Nc2cccc(Oc3ccccc3)c2)nn1
- inhibition [1]: Active
- inhibition [4]: Active

SMILES: COc1ccc(Cn2cc(CNC(=O)Cn3sc4ccccc4c3=O)nn2)cc1
- inhibition [1]: inactive

SMILES: O=C(Cn1cc(COc2cccc(NC(=O)Cn3sc4ccccc4c3=O)c2)nn1)Nc1ccccc1
- inhibition [1]: Active
- IC50 [2]: 13.4 µM
- inhibition [4]: Active
- inhibition [5]: Active

SMILES: O=C(O)Cn1cc(CNC(=O)Cn2sc3ccccc3c2=O)nn1
- inhibition [1]: inactive

SMILES: O=C(Cn1sc2ccccc2c1=O)NCc1cn(CCCc2ccccc2)nn1
- inhibition [1]: inactive

SMILES: O=C(Cn1sc2ccccc2c1=O)NCc1cn(CC(=O)Nc2ccc(Oc3ccccc3)cc2)nn1
- inhibition [1]: Active
- IC50 [2]: 4.87 µM
- inhibition [4]: Active
- inhibition [5]: Active

SMILES: COC(=O)c1cccc(Cn2cc(COc3cccc(NC(=O)Cn4sc5ccccc5c4=O)c3)nn2)c1
- inhibition [1]: Active
- inhibition [4]: Active

SMILES: O=C(Cn1sc2ccccc2c1=O)NCc1cn(Cc2ccccc2)nn1
- inhibition [1]: inactive

SMILES: O=C(Cn1sc2ccccc2c1=O)NCc1cn(CC(=O)Nc2ccccc2Oc2ccccc2)nn1
- inhibition [1]: inactive

SMILES: O=C(Cn1sc2ccccc2c1=O)Nc1cccc(OCc2cn(CC(=O)c3ccccc3)nn2)c1
- inhibition [1]: Active
- IC50 [2]: 6.22 µM
- inhibition [4]: Active
- inhibition [5]: Active

SMILES: CC(C)(C)OC(=O)Cn1cc(CNC(=O)Cn2sc3ccccc3c2=O)nn1
- inhibition [1]: inactive

SMILES: COC(=O)c1cccc(Cn2cc(CNC(=O)Cn3sc4ccccc4c3=O)nn2)c1
- inhibition [1]: inactive

SMILES: O=C(Cn1sc2ccccc2c1=O)NCc1cn(CSc2ccccc2)nn1
- inhibition [1]: inactive

SMILES: O=C(Cn1sc2ccccc2c1=O)NCc1cn(Cc2cccc(F)c2)nn1
- inhibition [1]: inactive

SMILES: O=C(Cn1sc2ccccc2c1=O)NCc1cn(CCOc2ccccc2)nn1
- inhibition [1]: inactive

SMILES: O=C(Cn1sc2ccccc2c1=O)NCc1cn(Cc2ccc(F)cc2)nn1
- inhibition [1]: inactive

SMILES: O=C(Cn1cc(COc2cccc(NC(=O)Cn3sc4ccccc4c3=O)c2)nn1)Nc1ccc(Oc2ccccc2)cc1
- inhibition [1]: Active
- IC50 [2]: 4.45 µM
- inhibition [4]: Active
- inhibition [5]: Active

SMILES: O=C(Cn1sc2ccccc2c1=O)NCc1cn(CCc2ccccc2)nn1
- inhibition [1]: inactive

SMILES: O=C(Cn1sc2ccccc2c1=O)NCc1cn(CC(=O)c2ccccc2)nn1
- inhibition [1]: inactive

SMILES: O=C(Cn1cc(COc2cccc(NC(=O)Cn3sc4ccccc4c3=O)c2)nn1)Nc1cccc(Oc2ccccc2)c1
- inhibition [1]: Active
- IC50 [2]: 4.59 µM
- inhibition [4]: Active
- inhibition [5]: Active

SMILES: O=C(Cn1sc2ccccc2c1=O)NCc1cn(CC(=O)Nc2ccccc2)nn1
- inhibition [1]: inactive
